Series [1] can be described thus: GSH reactivity assessed as reaction half life through transition state modeling at pH 7.4. The format is physicochemical. The following applies: glutathione (GSH) reaction mixture.
A short description of series [2]: Reactivity of covalent reactive group using GSH reaction assessed as pseudo-first-order reaction at 37 degC by mass spectrometry. The method in brief:
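Automated liquid handler at 37 °C under N2 with degassed solutions. The mix holds 1 mM electrophile, 10 mM GSH and 0.10 mM indoprofen internal standard in 100 mM potassium phosphate pH 7.4:ACN 90:10. Sampling was hourly for 7 h, each sample diluted 10-fold in water. Pseudo-first-order k gives t1/2. Controls had no GSH.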

A short description of series [3]: Reactivity of covalent reactive group using GSH reaction assessed as pseudo-first-order reaction at 37 degC by nuclear magnetic resonance spectroscopy. The method in brief:
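Electrophile standard at 2 mM and GSH solution at 20 mM, both in 100 mM phosphate pH 7.4 with 10% D2O, combined in an NMR tube. 1D 1H spectra with presaturation were acquired hourly for about 19 h. Pseudo-first-order k came from the natural log of the electrophile resonance area versus time, converted to t1/2.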

Series [4] in a line: Reactivity of covalent reactive group using GSH reaction assessed as pseudo-first-order reaction at 60 degC by mass spectrometry.

Take `CNC(=O)/C=C/CN1CCOCC1`: the half-life (commonly how long it takes for the measured level to halve) in series [1] was 28 h. On to `CNC(=O)CBr`, for which, in series [2], the K was over 140 ×10⁻³ /min. Besides, in series [1], the half-life was under 0.08 h.

Take `CN1CCC=CS1(=O)=O`: the K in series [2] came to 0.2 ×10⁻³ /min. For the molecule `N#CN1CCCC1` [CYANO-PYRROLIDINE], the K in series [3] amounted to 5.3 ×10⁻³ /min. Besides, the half-life in series [1] was 2.2 h. As to `N#CN1CCCCC1`, the K in series [3] is 0.8 ×10⁻³ /min. `C=CC(=O)NC`: the K in series [3] came out at 0.7 ×10⁻³ /min. Further, in series [1], the half-life is 17 h. On to `CC#CC(=O)NC`, for which the K in series [3] was 0.3 ×10⁻³ /min. As to `C/C=C(\C)S(=O)(=O)NC`, the K in series [4] was under 0.2 ×10⁻³ /min. `C=CC(=O)NCc1cccc(OC)c1`: in series [2], the K is 0.4 ×10⁻³ /min. As to `C=C(C)C(=O)Nc1ccccc1`, in series [4], the K is 0.2 ×10⁻³ /min. As to `CC1CCCN1C#N` (stereo unspecified), in series [3], the K amounted to 0.6 ×10⁻³ /min. With `N#Cc1ccccn1`, the K in series [3] amounted to 0.5 ×10⁻³ /min. Besides, in series [1], the half-life is 25 h. Turning to `CNC(=O)C1=CCCC1`, in series [4], the K is under 0.2 ×10⁻³ /min. Consider `CNC(=O)C(C)Cl` (stereo unspecified), for which the K in series [4] came to 0.6 ×10⁻³ /min. For `CNC(=O)C1=CCC1`, in series [4], the K is 0.6 ×10⁻³ /min.

Turning to `CNC(=O)CCl`, the K in series [2] was 3.6 ×10⁻³ /min. The half-life in series [1] is 3.2 h. Consider `CN1CC=CC1=O`, for which the K in series [2] amounted to 0.4 ×10⁻³ /min. With `C=C(C)S(=O)(=O)NC`, the K in series [2] is under 0.2 ×10⁻³ /min; in series [4], 0.4 ×10⁻³ /min.

Consider `C=CC(=O)N1CCCCC1`, for which the K in series [2] was 0.4 ×10⁻³ /min. Still for that read-out and setting: in the case of `CN1CC=CS1(=O)=O` it was 0.4 ×10⁻³ /min.
